Test results: ChEMBL document CHEMBL1146451, “Spirostanol and furostanol glycosides from the fresh tubers of Polianthes tuberosa” (J Nat Prod, 2004)
≈ marks a conversion by molar mass, not a printed value.

The compounds below were run on HeLa (assay: Cytotoxicity against human HeLa cells after 72 hrs by MTT assay).
Type: functional, cell-based
Summary of the method: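 HeLa cells seeded at 2 × 10^4 cells/mL in RPMI 1640, preincubated 12 h at 37 °C in 5% CO2/air. Samples added in DMSO to final 25, 20, 15, 10, 5, 2.5, 1.25, 0.80 µg/mL; DMSO alone in control wells.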
`C[C@@H]1CC[C@@]2(OC1)O[C@H]1C[C@H]3[C@@H]4CC[C@H]5C[C@@H](O[C@@H]6O[C@H](CO)[C@H](O[C@@H]7O[C@H](CO)[C@@H](O)[C@H](O[C@@H]8OC[C@@H](O)[C@H](O)[C@H]8O)[C@H]7O[C@@H]7O[C@H](CO)[C@@H](O)[C@H](O[C@@H]8OC[C@@H](O)[C@H](O)[C@H]8O)[C@H]7O)[C@H](O)[C@H]6O)CC[C@]5(C)[C@H]4CC(=O)[C@]3(C)[C@H]1[C@@H]2C` showed an IC50 of 4.02 µg/mL (≈ 3.4 µM).
For `C[C@@H]1CC[C@@]2(OC1)O[C@H]1C[C@H]3[C@@H]4CC[C@H]5C[C@@H](O[C@@H]6O[C@H](CO)[C@H](O[C@@H]7O[C@H](CO)[C@@H](O)[C@H](O[C@@H]8OC[C@@H](O)[C@H](O)[C@H]8O)[C@H]7O[C@@H]7O[C@H](CO)[C@@H](O)[C@H](O)[C@H]7O)[C@H](O)[C@H]6O)CC[C@]5(C)[C@H]4CC(=O)[C@]3(C)[C@H]1[C@@H]2C`, the IC50 was 8.17 µg/mL (≈ 7.79 µM).
For `C[C@H](CC[C@@]1(O)O[C@H]2C[C@H]3[C@@H]4CC[C@H]5C[C@@H](O[C@@H]6O[C@H](CO)[C@H](O[C@@H]7O[C@H](CO)[C@@H](O)[C@H](O[C@@H]8O[C@H](CO)[C@@H](O)[C@H](O)[C@H]8O)[C@H]7O[C@@H]7O[C@H](CO)[C@@H](O)[C@H](O[C@@H]8OC[C@@H](O)[C@H](O)[C@H]8O)[C@H]7O)[C@H](O)[C@H]6O)CC[C@]5(C)[C@H]4CC[C@]3(C)[C@H]2[C@@H]1C)CO[C@@H]1O[C@H](CO)[C@@H](O)[C@H](O)[C@H]1O` [POLIANTHOSIDE G], the IC50 was 5.36 µg/mL (≈ 3.89 µM).
With `C[C@@H]1CC[C@@]2(OC1)O[C@H]1C[C@H]3[C@@H]4CC[C@H]5C[C@@H](O[C@@H]6O[C@H](CO)[C@H](O[C@@H]7O[C@H](CO)[C@@H](O)[C@H](O)[C@H]7O[C@@H]7O[C@H](CO)[C@@H](O)[C@H](O)[C@H]7O)[C@H](O)[C@H]6O)CC[C@]5(C)[C@H]4CC(=O)[C@]3(C)[C@H]1[C@@H]2C` the IC50 was 8.61 µg/mL (≈ 9.39 µM).
Work on `C[C@H](CC[C@@]1(O)O[C@H]2C[C@H]3[C@@H]4CC[C@H]5C[C@@H](O[C@@H]6O[C@H](CO)[C@H](O[C@@H]7O[C@H](CO)[C@@H](O)[C@H](O[C@@H]8OC[C@@H](O)[C@H](O)[C@H]8O)[C@H]7O[C@@H]7O[C@H](CO)[C@@H](O)[C@H](O[C@@H]8OC[C@@H](O)[C@H](O)[C@H]8O)[C@H]7O)[C@H](O)[C@H]6O)CC[C@]5(C)[C@H]4CC(=O)[C@]3(C)[C@H]2[C@@H]1C)CO[C@@H]1O[C@H](CO)[C@@H](O)[C@H](O)[C@H]1O` [POLIANTHOSIDE E] yielded an IC50 of 5.21 µg/mL (≈ 3.83 µM).
Compound `C[C@@H]1CC[C@@]2(OC1)O[C@H]1C[C@H]3[C@@H]4CC[C@H]5C[C@@H](O[C@@H]6O[C@H](CO)[C@H](O[C@@H]7O[C@H](CO)[C@@H](O)[C@H](O[C@@H]8OC[C@@H](O)[C@H](O)[C@H]8O)[C@H]7O[C@@H]7O[C@H](CO)[C@@H](O)[C@H](O[C@@H]8OC[C@@H](O)[C@H](O)[C@H]8O)[C@H]7O)[C@H](O)[C@H]6O)CC[C@]5(C)[C@H]4CC[C@]3(C)[C@H]1[C@@H]2C` has an IC50 of 7.2 µg/mL (≈ 6.17 µM).
For `C[C@H](CC[C@@]1(O)O[C@H]2C[C@H]3[C@@H]4CC[C@H]5C[C@@H](O[C@@H]6O[C@H](CO)[C@H](O[C@@H]7O[C@H](CO)[C@@H](O)[C@H](O[C@@H]8OC[C@@H](O)[C@H](O)[C@H]8O)[C@H]7O[C@@H]7O[C@H](CO)[C@@H](O)[C@H](O)[C@H]7O)[C@H](O)[C@H]6O)CC[C@]5(C)[C@H]4CC[C@]3(C)[C@H]2[C@@H]1C)CO[C@@H]1O[C@H](CO)[C@@H](O)[C@H](O)[C@H]1O`, the IC50 was 18.8 µg/mL (≈ 15.5 µM).
`C[C@@H]1CC[C@@]2(OC1)O[C@H]1C[C@H]3[C@@H]4C[C@H](O)[C@H]5C[C@@H](O[C@@H]6O[C@H](CO)[C@H](O[C@@H]7O[C@H](CO)[C@@H](O)[C@H](O[C@@H]8OC[C@@H](O)[C@H](O)[C@H]8O)[C@H]7O[C@@H]7O[C@H](CO)[C@@H](O)[C@H](O[C@@H]8OC[C@@H](O)[C@H](O)[C@H]8O)[C@H]7O)[C@H](O)[C@H]6O)CC[C@]5(C)[C@H]4CC[C@]3(C)[C@H]1[C@@H]2C` showed an IC50 of 7.5 µg/mL (≈ 6.34 µM).
`C[C@H](CC[C@@]1(O)O[C@H]2C[C@H]3[C@@H]4CC[C@H]5C[C@@H](O[C@@H]6O[C@H](CO)[C@H](O[C@@H]7O[C@H](CO)[C@@H](O)[C@H](O[C@@H]8OC[C@@H](O)[C@H](O)[C@H]8O)[C@H]7O[C@@H]7O[C@H](CO)[C@@H](O)[C@H](O[C@@H]8OC[C@@H](O)[C@H](O)[C@H]8O)[C@H]7O)[C@H](O)[C@H]6O)CC[C@]5(C)[C@H]4CC[C@]3(C)[C@H]2[C@@H]1C)CO[C@@H]1O[C@H](CO)[C@@H](O)[C@H](O)[C@H]1O` [POLIANTHOSIDE F] was tested, and the IC50 was 20 µg/mL (≈ 14.8 µM).
`C[C@@H]1CC[C@@]2(OC1)O[C@H]1C[C@H]3[C@@H]4CC[C@H]5C[C@@H](O[C@@H]6O[C@H](CO)[C@H](O[C@@H]7O[C@H](CO)[C@@H](O)[C@H](O[C@@H]8O[C@H](CO)[C@@H](O)[C@H](O)[C@H]8O)[C@H]7O[C@@H]7O[C@H](CO)[C@@H](O)[C@H](O[C@@H]8OC[C@@H](O)[C@H](O)[C@H]8O)[C@H]7O)[C@H](O)[C@H]6O)CC[C@]5(C)[C@H]4CC[C@]3(C)[C@H]1[C@@H]2C` [POLIANTHOSIDE B] gave an IC50 of over 20 µg/mL.
Work on `C[C@@H]1CC[C@@]2(OC1)O[C@H]1C[C@H]3[C@@H]4CC[C@H]5C[C@@H](O[C@@H]6O[C@H](CO)[C@H](O[C@@H]7O[C@H](CO)[C@@H](O)[C@H](O[C@@H]8O[C@H](CO)[C@@H](O)[C@H](O)[C@H]8O)[C@H]7O[C@@H]7O[C@H](CO)[C@@H](O)[C@H](O[C@@H]8OC[C@@H](O)[C@H](O)[C@H]8O)[C@H]7O)[C@H](O)[C@H]6O)CC[C@]5(C)[C@H]4CC(=O)[C@]3(C)[C@H]1[C@@H]2C` [AGAMENOSIDE F] yielded an IC50 of 5.1 µg/mL (≈ 4.21 µM).
`C[C@@H]1CC[C@@]2(OC1)O[C@H]1C[C@H]3[C@@H]4CC[C@H]5C[C@@H](O[C@@H]6O[C@H](CO)[C@H](O[C@@H]7O[C@H](CO)[C@@H](O)[C@H](O[C@@H]8O[C@H](CO)[C@@H](O)[C@H](O)[C@H]8O)[C@H]7O[C@@H]7O[C@H](CO)[C@@H](O)[C@H](O[C@@H]8O[C@H](CO)[C@@H](O)[C@H](O)[C@H]8O)[C@H]7O)[C@H](O)[C@H]6O)CC[C@]5(C)[C@H]4CC[C@]3(C)[C@H]1[C@@H]2C` [POLIANTHOSIDE C] gave an IC50 of over 20 µg/mL.
Work on `C[C@H](CC[C@@]1(O)O[C@H]2C[C@H]3[C@@H]4CC[C@H]5C[C@@H](O[C@@H]6O[C@H](CO)[C@H](O[C@@H]7O[C@H](CO)[C@@H](O)[C@H](O[C@@H]8OC[C@@H](O)[C@H](O)[C@H]8O)[C@H]7O[C@@H]7O[C@H](CO)[C@@H](O)[C@H](O)[C@H]7O)[C@H](O)[C@H]6O)CC[C@]5(C)[C@H]4CC(=O)[C@]3(C)[C@H]2[C@@H]1C)CO[C@@H]1O[C@H](CO)[C@@H](O)[C@H](O)[C@H]1O` [POLIANTHOSIDE D] yielded an IC50 of 7.86 µg/mL (≈ 6.39 µM).
